Shown are actives, neighbours in structure and some others; about 2.5% of the full set was active somewhere.
INS promoter inh – TRM-6 insulin promoter activity inhibition; TRM-6 cells (human fetal islet line), insulin promoter-eGFP reporter, imaging; reporter expression induced with tamoxifen; inhibition, % at 2 µM; 130,000 tested, 0.9% active; AID 1273;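 active = inhibition above the mean plus 3 SD, with well images judged a real hit on visual review, cut at about 60% in these data, passing the limit was not always enough; inconclusive = inhibition over the cutoff but images rejected on review; inactive = inhibition not above the cutoff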
NPY-Y1 PAM-ag – potentiates or activates human NPY-Y1 receptor | P25929 | NPY-Y1 expressing cells, potentiator/agonist activation | activation, % at 3.6 µM | 220,000 tested, 0.37% active | AID 1304; in the data active = activation above about 33%, passing the limit was not always enough;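 note: cells stimulated with NPY at EC10 then isoproterenol at EC100; 0% = low agonist plus stimulus and 100% = saturating agonist plus stimulus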
Ins promoter up – MIN6 insulin promoter up-regulation | MIN6 insulin promoter-GFP reporter, high-content imaging; active compounds read high | z-score at 5 µM | 190,000 tested, 0.3% active | AID 1625;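 active = z-score above 3 at 5 µM with at least 500 cells counted in the well; inconclusive = wells under 500 cells, flagged as cytotoxic or low count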
NPY2 pot ag – potentiates or activates human NPY-Y2 receptor. P49146. cells expressing NPY-Y2, potentiator/agonist read-out. activation, % at 3.6 µM. 220,000 tested, 0.45% active. AID 1359; in the data active = activation above about 27%;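 note: cells stimulated with NPY near EC25 plus isoproterenol at EC100; 0% = vehicle plus submaximal agonist and 100% = vehicle plus saturating agonist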
Target sequence (P49146 whole entry, looked up): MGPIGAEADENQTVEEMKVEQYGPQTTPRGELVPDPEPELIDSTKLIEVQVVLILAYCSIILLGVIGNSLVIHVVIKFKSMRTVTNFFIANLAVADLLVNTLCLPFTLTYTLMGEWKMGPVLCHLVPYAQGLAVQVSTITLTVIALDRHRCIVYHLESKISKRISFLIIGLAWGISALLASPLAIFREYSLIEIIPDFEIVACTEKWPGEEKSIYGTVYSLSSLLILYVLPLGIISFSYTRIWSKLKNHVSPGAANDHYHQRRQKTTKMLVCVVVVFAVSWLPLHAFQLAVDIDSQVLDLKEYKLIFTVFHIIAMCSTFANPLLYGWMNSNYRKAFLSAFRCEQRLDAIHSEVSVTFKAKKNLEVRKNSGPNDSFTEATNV
NPY Y2 blocker – blocks the human neuropeptide Y Y2 receptor; P49146; NPY-Y2 expressing cells, antagonist mode; inhibition, % at 2.7 µM; 140,000 tested, 0.99% active; AID 793; in the data active = inhibition above about 17%;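 note: 0% = vehicle with agonist challenge and 100% = reference antagonist with challenge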
NPY Y1 blocker – NPY-Y1 (human) receptor antagonism; P25929; 200,000 tested, 1% active; HEK293-CNG Y1 cells, membrane potential fluorescence; NPY at EC95, then isoproterenol; inhibition, % at 3.6 µM;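 active = inhibition above the campaign mean inhibition of all tested compounds plus 3 SD, cut at about 20% in these data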;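 note: 0% = DMSO wells given NPY plus isoproterenol and 100% = isoproterenol alone without NPY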
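System: HEK293 cells with Y1 receptor plus CNG channel / Probe or stimulus: NPY 25 nM then isoproterenol 1 µM plus Ro 20-1724 25 µM / Compound: one concentration, 3.6 µM, in 0.4% DMSO / Schedule: compound incubation 1 h at room temperature, readout 45 min post-stimulation / Measured by: membrane potential fluorescence / Read-out: % inhibition of NPY effect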
* = called active by the depositor; i = inactive; ? = inconclusive; / = no result shown; ! = repeats disagree.

SMILES	INS promoter inh	NPY-Y1 PAM-ag	Ins promoter up	NPY2 pot ag	NPY Y2 blocker	NPY Y1 blocker
CN=C(SCc1cc2c(cc1Cl)OCO2)c1c(O)n(C)c(=O)n(C)c1=O	/	-16	?	-5	4	-8
CC(CCc1ccccc1)NC(C)C(O)c1ccc(O)cc1 (stereo not drawn)	10	92*	/	86*	4	-9
Cc1cc(OC(=O)CCCNC(=O)OC(C)(C)C)c2c3c(c(=O)oc2c1)CCC3	-14	1	-1	-18	2	2
COCCOC(=O)C1=C(C)OC(N)=C(C(=O)OC)C12C(=O)Nc1ccccc12 (stereo not drawn)	/	1	0.47	12	3	1
C[C@H]1O[C@@H](O[C@H]2[C@@H](O)C[C@H](O[C@H]3[C@@H](O)C[C@H](O[C@H]4CC[C@@]5(C)[C@H](CC[C@@H]6[C@@H]5CC[C@]5(C)[C@@H](C7=CC(=O)OC7)CC[C@]65O)C4)O[C@@H]3C)O[C@@H]2C)C[C@H](O)[C@@H]1O	100*	-82	/	-18	45*	51*
Cc1ccc(NP(=O)(c2ccccc2)c2nc3ccccc3s2)cc1 (stereo not drawn)	/	-8	0.09	-15	/	-2
CC(=O)C1=C(C)OC(N)=C(C(=O)OC(C)C)C12C(=O)Nc1ccccc12 (stereo not drawn)	100*	-25	/	-11	0	5
CN1C2CCC1/C(=C/c1ccccn1)C(=O)/C2=C\c1ccccn1	i	-53	?	-8	3	19
CCOP(=O)(OCC)C1(O)C(=O)Nc2ccccc21 (stereo not drawn)	0	-12	/	-2	0	3
Cc1ccccc1-n1c(O)c(/C=N/NC(=O)c2ccncc2)c(=O)[nH]c1=O	/	17	0.3	-11	/	/
O=c1cccc2n1CC1CC2CN(c2nc(N3CCCCC3)nc(N3CCCCC3)n2)C1 (stereo not drawn)	-46	-20	-0.21	-5	/	-1
COc1cccc(C(=O)C2CCCN(Cc3cccc4c3OCO4)C2)c1 (stereo not drawn)	-19	1	-0.18	-3	/	7
CCCCn1c(C)c(C(=O)OCC)c2c(CN3CCOCC3)c(O)ccc21	21	-59	0.03	-32	34*	33*
CC(Oc1ccc(-c2ccccc2)cc1)C(=O)O (stereo not drawn)	58	2	-0.02	-28	5	25*
CC(C)(C)NCC(O)c1cc(Cl)c(N)c(Cl)c1 (stereo not drawn)	0	97*	/	88*	1	-11
O=C(NC1CN2CCC1CC2)c1ccc(-c2ccc([N+](=O)[O-])cc2)o1 (stereo not drawn)	-80	5	/	7	1	1
CCN(CCNc1ccc([N+](=O)[O-])c2cccnc12)S(=O)(=O)c1ccccc1	/	61*	0.6	70*	6	-5
N#Cc1ccc(/C=C/C(=O)O)cc1	/	14	-0.44	-3	/	/
CC12CC[C@H]3[C@@H](CCC4(O)C[C@H](O)CCC34/C=N/NC(=O)c3ccccc3Cl)C1(O)CCC2C1=CC(=O)OC1 (stereo partly drawn)	/	-13	0.31	-38	/	/
Cc1cc2c(C(C)C)c(O)c(O)c(C=O)c2c(O)c1-c1c(C)cc2c(C(C)C)c(O)c(O)c(C=O)c2c1O	62*!	15	/	18	-4	-4
Cc1cc(OC(=O)CCNC(=O)OC(C)(C)C)c2c3c(c(=O)oc2c1)CCC3	/	-13	0.26	68*	-4	1
CCOC(=O)c1c(C)n(Cc2ccco2)c2ccc(O)cc12	31	-4	2.9	-4	3	2
C[C@@H]1O[C@@H](O[C@H]2C[C@@H](O)[C@]3(CO)[C@H]4[C@H](O)C[C@]5(C)[C@@H](C6=CC(=O)OC6)CC[C@]5(O)[C@@H]4CC[C@]3(O)C2)[C@H](O)[C@H](O)[C@H]1O	-355	-79	/	-22	22*	34*
CC1CCCC(C2(O)C(=O)Nc3ccccc32)C1=O (stereo not drawn)	-4	14	5.6*	-3	-1	12
O=c1[nH]c(=O)n(CC2CCCO2)c(O)c1/C=C1\C=Nc2ccccc21 (stereo not drawn)	24	-5	-0.5	-13	2	5
